Compounds with a hit are over-represented: about 4.2% of the library has one in this group of screens.
KCC2 mod – modulates chloride dependent transport by human KCC2. Q9H2X9. KCC2 cells, thallium flux FluoZin-2 fluorescence. B-score of Tl+ flux slope (higher = more flux/activation; lower = inhibition) at 10 µM. 2.2% of 190,000 active. AID 1456;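 active = thallium flux slope and its plate-corrected score both differing from the plate sample mean at a set confidence after two filtering rounds, in either direction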;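 also: slope of fluorescence scaled to starting intensity during 10 to 20 s after thallium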
Target sequence (Q9H2X9 whole entry, looked up): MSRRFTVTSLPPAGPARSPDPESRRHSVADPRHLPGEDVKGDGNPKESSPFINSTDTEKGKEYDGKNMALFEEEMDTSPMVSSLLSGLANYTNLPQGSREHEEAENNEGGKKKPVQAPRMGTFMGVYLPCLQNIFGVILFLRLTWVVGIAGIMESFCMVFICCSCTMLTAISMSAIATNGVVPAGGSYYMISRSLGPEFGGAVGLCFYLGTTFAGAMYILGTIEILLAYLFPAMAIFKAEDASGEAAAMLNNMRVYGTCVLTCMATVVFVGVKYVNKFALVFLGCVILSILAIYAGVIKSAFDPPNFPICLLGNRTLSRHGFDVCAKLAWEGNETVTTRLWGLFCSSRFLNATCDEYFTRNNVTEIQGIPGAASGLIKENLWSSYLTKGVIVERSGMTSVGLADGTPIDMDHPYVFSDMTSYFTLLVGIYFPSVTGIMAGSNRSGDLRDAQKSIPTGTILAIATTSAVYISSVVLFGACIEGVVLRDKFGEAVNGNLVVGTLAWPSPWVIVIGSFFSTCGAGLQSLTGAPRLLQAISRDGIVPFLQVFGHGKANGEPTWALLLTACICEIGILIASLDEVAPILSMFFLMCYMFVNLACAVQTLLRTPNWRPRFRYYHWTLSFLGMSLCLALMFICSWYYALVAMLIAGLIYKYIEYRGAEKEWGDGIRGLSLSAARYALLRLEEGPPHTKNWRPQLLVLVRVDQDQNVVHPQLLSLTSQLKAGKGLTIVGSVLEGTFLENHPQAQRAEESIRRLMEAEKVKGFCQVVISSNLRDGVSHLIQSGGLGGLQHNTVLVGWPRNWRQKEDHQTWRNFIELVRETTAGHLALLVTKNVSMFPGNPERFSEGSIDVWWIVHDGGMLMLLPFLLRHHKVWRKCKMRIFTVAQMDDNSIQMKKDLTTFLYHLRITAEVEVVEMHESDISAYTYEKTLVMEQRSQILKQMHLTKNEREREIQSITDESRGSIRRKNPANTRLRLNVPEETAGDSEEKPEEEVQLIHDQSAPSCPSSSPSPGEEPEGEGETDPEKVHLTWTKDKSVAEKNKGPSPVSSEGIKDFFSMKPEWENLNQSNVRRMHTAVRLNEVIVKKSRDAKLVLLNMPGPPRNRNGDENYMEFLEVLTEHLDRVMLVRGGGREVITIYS
AI-2 QS modul – modulators of Vibrio harveyi AI-2 quorum sensing system. Vibrio harveyi JMH597 AI-2 luminescence/OD600 ratio, 9 h; stronger effect = lower value; strain lacks LuxN and CqsS sensors; 0 = neutral-control median. activity change, % at 7.5 µM. 0.4% of 300,000 active; in the data active = activity change below about -75%, passing the limit was not always enough; inconclusive = no clear call, values can overlap the other calls;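 also: luminescence divided by OD600 gain over 9 h not by final OD600 alone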
KCNQ1 inh – blocks the human KCNQ1 potassium channel | 1.3% of 310,000 active | P51787 | CHO-K1 KCNQ1, FluxOR thallium flux fluorescence; stronger effect = higher value | AID 2642 | B-score at 10 µM;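 active = compounds whose thallium flux B-score, printed positive for inhibition, exceeds three library SD while starting fluorescence stays within three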;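 also: channel opened by potassium depolarization with thallium stimulus after 20 min compound exposure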
Mot1-301 SUMO – blocks SUMOylation pathway, rescuing yeast Mot1-301 growth; growth rescue, % at 18.8 µM; AID 2716; 1% of 320,000 active; S. cerevisiae Mot1-301 growth rescue, ATP luminescence, 38.5C; percent above DMSO median, 100 means doubled;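 active = every valid replicate shows activation above 250% relative to neutral control wells; inactive = the rest, any valid replicate at or below 250%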;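 also: OY570 slx delta 5 strain wells were the positive control but not used for scaling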
hERG rescue – shields human hERG channel from block by proarrhythmic agents; CHO-hERG, FluxOR thallium flux, dofetilide IC70 present; activation (rescue from dofetilide block), less the hit threshold, % at 10 µM; 0.51% of 310,000 active; AID 1511;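 active = activation above the mean of controls blocked by dofetilide plus 5 SD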;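 also: thallium influx through hERG after potassium depolarization seen as dye fluorescence rise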
KCNQ1 act – human KCNQ1 channel potentiation or activation; CHO-K1 KCNQ1, thallium flux FluxOR fluorescence; stronger effect = higher value; B-score at 10 µM; 0.35% of 310,000 active; P51787;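 active = fluorescence ratio B-score, a plate-corrected score, at least three library SD, with initial intensity B-score within 5 SD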
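assay system = KCNQ1-transfected CHO-K1 cells | medium = assay buffer with matched DMSO | probe or stimulus = depolarizing K+/Tl+ stimulus, K2SO4 and Tl2SO4 each 12.5 mM in 5x stock | dosing = single dose | incubation = dye 90 min, compound 20 min, room temperature | detection = kinetic FluxOR fluorescence, 10 s baseline plus 110 s post-stimulus | evaluation = ratio B score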
KCC2 sec1 – confirmation of human KCC2 transport modulators; shares compounds with KCC2 mod; HEK293-KCC2, thallium flux, FluoZin2 fluorescence; stronger effect = higher value; normalised thallium flux (F/F0 slope) at 10 µM; 15% of 3,700 active; AID 1713;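 active = thallium flux slope above the same plate's solvent-only control mean plus 3 SD; inconclusive = the two replicate wells disagree; inactive = no significant difference from solvent-only control wells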
KCC2 bumet counter – thallium flux persisting under bumetanide in KCC2 cells, counter-screen secondary assay; shares compounds with KCC2 mod; HEK293-KCC2 + bumetanide/ouabain, thallium flux FluoZin2; stronger effect = higher value; AID 1714; 49% of 3,700 active; normalized thallium flux at 10 µM;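 active = thallium entry rate above the same plate's blocked-transporter control wells by more than 3 SD; inconclusive = the two repeat wells disagree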;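 also: raw slope of fluorescence over initial fluorescence between 10 and 20 s after thallium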
KCC2 sec2 – KCC2 (human) modulation, second secondary assay | shares compounds with KCC2 mod | HEK293-KCC2, thallium flux FluoZin2 fluorescence; actives lie on both sides; F/F0 rise rate, 10–20 s post-thallium | normalized thallium flux at 10 µM | 23% of 3,700 active | AID 1715;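 active = thallium flux slope more than 3 SD above or below the plate's solvent-only control mean, mostly below; inconclusive = the two repeat wells disagreed; inactive = no significant shift from solvent-only controls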;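 also: raw slope with 0.1% DMSO as baseline and bumetanide as block control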
HEK counter1 – acts in parental HEK cells, KCC2 counter-screen. shares compounds with KCC2 mod. AID 1716. thallium flux rate (normalised fluorescence) at 10 µM. 46% of 3,700 active. HEK293 parental cells, thallium flux FluoZin2, ouabain; baseline-ratio fluorescence slope, 10–20 s after thallium;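 active = thallium flux rate significantly above the same plate's solvent-only control wells, beyond their mean plus 3 SD; inconclusive = the two replicate wells gave conflicting results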
KCC2 ouabain – modulates human KCC2 on retest with ouabain; shares compounds with KCC2 mod; HEK293-KCC2, thallium flux FluoZin2 fluorescence; bidirectional: low = inhibitor, high = activator; raw Tl+ flux slope (below DMSO = inhibition, above = activation) at 10 µM; 48% of 3,700 active;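 active = thallium flux slope beyond 3 SD from same-plate DMSO control mean in most replicates, usually higher, sometimes lower; inconclusive = repeat tests gave conflicting results; inactive = no significant difference from controls in most replicates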;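 also: slope of initial-normalized fluorescence between seconds 10 and 20 after thallium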
HEK counter2 – acts in parental HEK cells, second KCC2 counter-screen. shares compounds with KCC2 mod. thallium flux slope at 10 µM. HEK293 parental, thallium flux FluoZin-2 fluorescence slope. 33% of 3,700 active;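 active = thallium flux slope above the same plate's solvent-control mean plus 3 SD in both duplicate wells; inconclusive = duplicate wells that disagreed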;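 also: run without ouabain in cells lacking the KCC2 cotransporter; slope of fluorescence scaled to its starting value between 10 and 20 s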
The depositor's hits bear a star; i = inactive; ? = inconclusive; . = not tested or not shown.

SMILES	KCC2 mod	AI-2 QS modul	KCNQ1 inh	Mot1-301 SUMO	hERG rescue	KCNQ1 act	KCC2 sec1	KCC2 bumet counter	KCC2 sec2	HEK counter1	KCC2 ouabain	HEK counter2
O=C(NC1CCSc2ccccc21)c1cccc([N+](=O)[O-])c1 (configuration not stated)	.	-8	i	1	-12	i	.	.	.	.	.	.
CCOC(=O)N1CCN(C(=O)c2cc(C)no2)CC1	-3.9*	8	i	10	-8	i	0.0072	0.0047	0.031	0.0072	0.018	0.01
O=C(NCCc1ccccc1)C1CCCN1C(=O)Nc1ccc(F)cc1 (configuration not stated)	-0.7	-4	i	-4	-17	i	.	.	.	.	.	.
CN=c1scc(-c2ccc(F)cc2)n1/N=C/c1ccc(O)c(O)c1	-4.2*	.	.	.	.	.	0.0048	0.0051	0.023*	0.0069	0.015*	?
CC1CCCCN1C(=O)c1cc2ccccc2cc1O (configuration not stated)	.	15	i	-11	-12	i	.	.	.	.	.	.
CCN(CC)CCN(C(=O)c1ccc2c(c1)CCCC2)c1nc2ccc(F)cc2s1	0.21	-4	i	-11	-25	i	.	.	.	.	.	.
CC(C)Cn1c(=S)[nH]c2cc(Cl)ccc21	92*	-12	i	-4	6.9*	i	?	0.097*	?	0.083*	0.078*	0.063*
CCc1c(C)[nH]c2ccccc2c1=O	7.6*	.	.	4	.	.	0.0069	?	0.027	0.0077	0.019	0.01
COCCN1CC(=O)N(c2cccc(C)c2C)C(c2ccc(Cl)cc2)C1=O (configuration not stated)	-0.048	20	i	3	-7	i	.	.	.	.	.	.
O=C(CSc1nc2cc(C(F)(F)F)ccc2n1Cc1ccccc1)NC1CCS(=O)(=O)C1 (configuration not stated)	5.2*	13	i	-14	-20	i	0.0074	0.0077*	0.031	0.011*	0.02	?
COc1ccc(-c2cc(C(=O)N3CCN(C(c4ccccc4)c4ccccc4)CC3)no2)cc1OC	0.11	30	i	7	-10	i	.	.	.	.	.	.
COCCn1c(SCC(=O)Nc2nnc(C)s2)nnc1-c1ccco1	0.1	13	i	2	-4	i	.	.	.	.	.	.
CN1CCN(C(CNC(=O)c2ccc(Br)o2)c2ccc(F)cc2)CC1 (configuration not stated)	.	-10	i	45	-15	i	.	.	.	.	.	.
Cc1ccc(Cn2c(=N)c(C(=O)NCc3ccco3)cc3c(=O)n4ccccc4nc32)cc1	5.7*	25	i	4	-10	i	0.0053	?	?	0.0055*	0.018	0.0098
Cc1ccc(C(=O)N/C(=C\c2ccc3c(c2)OCO3)C(=O)Nc2ccc(C(=O)O)cc2)cc1	0.35	26	i	-10	-8	i	.	.	.	.	.	.
COc1ccccc1CN(C)CC(=O)Nc1cccc2ccccc12	.	.	i	4	-14	i	.	.	.	.	.	.
COc1cc2c(cc1OC)CN(C(=S)NC(=O)c1ccccc1)CC2	23*	-5	i	i	1	i	0.026*	0.05*	?	0.031*	0.033*	0.032*
COC(=O)c1sccc1NS(=O)(=O)c1ccc(OC)cc1	.	16	i	-21	-3	i	0.0073	0.013*	0.035	0.012*	?	0.015*
O=S1(=O)NC(CC2=CCCCC2)C2CCCCC2O1 (configuration not stated)	.	14	i	-15	-7	i	.	.	.	.	.	.
Cc1cc(CN(C)C(=O)c2cc(COc3ccc(F)cc3Cl)on2)n[nH]1	-4.7*	31	i	-4	-10	i	0.0061*	?	?	0.0083	0.024	0.011
Cc1ccc(SCCNC(=S)Nc2cc(C)ccc2C)cc1	.	27	i	133	-11	i	0.0069	0.005	0.029	?	?	0.009
CCN(C(=O)C1CCN(S(=O)(=O)c2ccc3c(c2)oc(=O)n3C)CC1)c1cccc(C)c1	.	18	i	76	-10	i	.	.	.	.	.	.
CCOC(=O)c1c(C)nc(C)c(C(=O)OCC)c1-c1ccccc1	-1	.	i	22	-11	i	0.0098	0.0053	0.032	0.0061	0.021	0.0097
CCCOc1ccc(C(=O)NNC(=S)NC(=O)c2cc(-c3ccc(Cl)cc3)nc3ccccc23)cc1	1.2	39	i	-20	-10	i	.	.	.	.	.	.
COc1ccc(CCNC(=O)C2CCCN(S(=O)(=O)N3CCCCCC3)C2)cc1OC (configuration not stated)	.	-7	i	-8	-7	i	.	.	.	.	.	.
SMILES	KCC2 mod	AI-2 QS modul	KCNQ1 inh	Mot1-301 SUMO	hERG rescue	KCNQ1 act	KCC2 sec1	KCC2 bumet counter	KCC2 sec2	HEK counter1	KCC2 ouabain	HEK counter2
O=C(c1cccc(S(=O)(=O)NCc2ccccc2)c1)N1CCN(Cc2ccccc2)CC1	-2.7*	16	i	9	-14	i	0.0073	0.0061*	0.03	0.0072	0.018	0.011
COc1ccc(/C=c2\s/c(=C/C(=O)c3ccc(C)cc3)[nH]c2=O)cc1OC	0.62	3	i	-7	-4	i	.	.	.	.	.	.
O=C(COc1ccccc1)NNC(=S)NC(=O)c1ccccc1	18*	13	i	.	0	i	0.007	0.045*	0.05*	0.039*	0.043*	0.041*
CCOc1ccccc1N(CC(=O)Nc1ccccc1C(=O)O)S(C)(=O)=O	.	20	i	9	-6	i	.	.	.	.	.	.
N#Cc1cnn(-c2ccccc2)c1NC(=O)CN1CCN(c2ccccc2)CC1	0.26	17	i	36	-10	i	.	.	.	.	.	.
Cc1nnc(SCC(=O)NC(C)(C)C)n1NCc1ccc(N(C)C)cc1	.	25	i	-15	-10	i	.	.	.	.	.	.
COc1cccc(-c2noc(Cn3nc(C)c([N+](=O)[O-])c3C)n2)c1	0.61	-11	i	-5	-8	i	.	.	.	.	.	.
O=C(NCc1ccco1)Nc1ccc([N+](=O)[O-])cc1	-0.85	3	i	-19	-21	i	.	.	.	.	.	.
O=C(NC(=S)NCc1ccccc1)c1ccccc1	22*	5	i	-6	-12	i	0.0063	0.036*	0.043*	0.029*	0.038*	0.03*

High-throughput results: PubChem BioAssay, several laboratories
